By Ki is commonly meant the equilibrium dissociation constant of an inhibitor or competing ligand from its target. Lower therefore signals tighter binding.

Where “and” joins values, the source holds several entries; their conditions need not be identical. Equal values may be shown once.

In ChEMBL document CHEMBL1149321, “Synthesis, radiosynthesis, and biological evaluation of carbon-11 and iodine-123 labeled 2beta-carbomethoxy-3beta-[4'-((Z)-2-haloethenyl)phenyl]tropanes: candidate radioligands for in vivo imaging of the serotonin transporter” (J Med Chem, 2004) one finds Ki data, which are given here for 9 molecules.

The target in experiment [1] is T1, Sodium-dependent dopamine transporter (Homo sapiens, UniProt Q01959). Kind of experiment: In vitro binding affinity against human dopamine transporter in dog kidney cell line by using [3H]WIN-35428 as the radiotracer. Format: cell-based.
Experiment [2] deals with Sodium-dependent serotonin transporter (Homo sapiens, UniProt P31645). Nature of the experiment: biochemical. Format: cell-based, kidney.
For experiment [3], the target named is T2, Sodium-dependent noradrenaline transporter (Homo sapiens, UniProt P23975). Nature of the experiment: In vitro binding affinity against human norepinephrine transporter in human embryonic kidney cell line by using [3H]-[…] radioligand. Format: cell-based.
Experiment [4] concerns the target T2, Sodium-dependent noradrenaline transporter. Nature of the experiment: In vitro binding affinity against human norepinephrine transporter in human embryonic kidney cell line by using [125I]-RTI-55 radioligand. Format: cell-based.
Experiment [5] has as its target T1, Sodium-dependent dopamine transporter. Nature of the experiment: In vitro binding affinity against human dopamine transporter in dog kidney cell line by using [125I]RTI-55 as radioligand. Format: cell-based. The method, boiled down: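 Membranes of MDCK cells stably expressing hDAT, grown in DMEM/10% FBS/geneticin. […] Competitor 12 concentrations 10⁻¹³–10⁻⁵ M in triplicate; GF/B filtration, gamma counting; Ki as geometric mean of ≥3 assays.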

For experiment [6] the target is unchanged. Nature of the experiment: In vitro binding affinity against human dopamine transporter in dog kidney cell line using [125I]RTI-55 as radioligand. Format: cell-based.
Experiment [7] concerns the target T2, Sodium-dependent noradrenaline transporter. Kind of experiment: In vitro binding affinity against human norepinephrine transporter in human embryonic kidney cell line using [125I]RTI-55 as radioligand. Format: cell-based.

Sequence of Sodium-dependent serotonin transporter (P31645 whole entry): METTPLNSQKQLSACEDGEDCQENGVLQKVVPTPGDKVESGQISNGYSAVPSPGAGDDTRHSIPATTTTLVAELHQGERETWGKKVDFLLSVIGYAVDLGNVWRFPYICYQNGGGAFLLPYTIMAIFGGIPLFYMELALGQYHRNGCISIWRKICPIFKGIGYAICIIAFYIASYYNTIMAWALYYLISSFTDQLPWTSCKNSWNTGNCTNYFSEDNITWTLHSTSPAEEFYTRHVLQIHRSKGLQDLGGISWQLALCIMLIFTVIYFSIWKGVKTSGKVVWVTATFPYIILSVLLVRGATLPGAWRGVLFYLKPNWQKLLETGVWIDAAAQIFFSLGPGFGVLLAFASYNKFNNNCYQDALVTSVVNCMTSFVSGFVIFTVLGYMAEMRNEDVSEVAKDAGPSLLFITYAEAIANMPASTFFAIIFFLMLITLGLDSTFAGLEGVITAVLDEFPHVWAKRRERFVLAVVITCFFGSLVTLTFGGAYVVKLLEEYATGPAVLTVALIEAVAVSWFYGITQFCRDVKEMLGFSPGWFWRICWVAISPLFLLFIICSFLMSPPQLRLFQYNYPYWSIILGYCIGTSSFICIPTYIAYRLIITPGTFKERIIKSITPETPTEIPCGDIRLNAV
T1 sequence (Q01959 whole entry): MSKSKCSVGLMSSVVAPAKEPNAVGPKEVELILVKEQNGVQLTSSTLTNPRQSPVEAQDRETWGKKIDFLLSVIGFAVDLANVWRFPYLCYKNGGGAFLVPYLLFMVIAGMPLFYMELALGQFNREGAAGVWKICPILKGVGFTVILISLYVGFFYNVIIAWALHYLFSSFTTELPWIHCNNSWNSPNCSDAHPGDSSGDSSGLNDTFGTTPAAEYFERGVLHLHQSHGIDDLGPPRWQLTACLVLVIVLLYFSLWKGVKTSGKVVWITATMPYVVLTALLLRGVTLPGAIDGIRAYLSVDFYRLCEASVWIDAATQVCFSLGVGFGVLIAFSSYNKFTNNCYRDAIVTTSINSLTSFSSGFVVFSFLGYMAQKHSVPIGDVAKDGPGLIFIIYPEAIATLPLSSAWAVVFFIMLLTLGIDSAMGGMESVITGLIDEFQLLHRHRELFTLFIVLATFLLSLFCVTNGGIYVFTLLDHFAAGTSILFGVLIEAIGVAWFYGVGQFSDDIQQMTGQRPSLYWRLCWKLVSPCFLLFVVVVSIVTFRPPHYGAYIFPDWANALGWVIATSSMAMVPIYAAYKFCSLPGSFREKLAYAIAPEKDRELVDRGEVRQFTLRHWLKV
T2 sequence (P23975 whole entry): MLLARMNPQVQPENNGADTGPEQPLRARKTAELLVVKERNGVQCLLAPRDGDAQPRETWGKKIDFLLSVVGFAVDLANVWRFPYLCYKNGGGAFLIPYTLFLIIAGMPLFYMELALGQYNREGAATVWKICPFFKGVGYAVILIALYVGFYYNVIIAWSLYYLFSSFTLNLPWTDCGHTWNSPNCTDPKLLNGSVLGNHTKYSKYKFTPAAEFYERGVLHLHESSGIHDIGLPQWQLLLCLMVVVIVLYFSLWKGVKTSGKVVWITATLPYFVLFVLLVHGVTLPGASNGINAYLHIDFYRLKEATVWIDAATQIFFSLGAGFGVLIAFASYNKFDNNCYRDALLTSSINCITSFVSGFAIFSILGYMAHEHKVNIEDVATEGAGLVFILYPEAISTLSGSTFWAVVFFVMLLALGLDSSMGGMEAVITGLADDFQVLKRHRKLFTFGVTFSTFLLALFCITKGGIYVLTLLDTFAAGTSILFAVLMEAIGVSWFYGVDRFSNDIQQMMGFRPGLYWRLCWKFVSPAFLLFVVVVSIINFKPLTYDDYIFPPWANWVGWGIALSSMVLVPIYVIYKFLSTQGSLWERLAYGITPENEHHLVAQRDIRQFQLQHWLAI

As for `CN1C2CCC1C(C(=O)Oc1ccccc1)C(c1ccc(Cl)cc1)C2` (centres undefined), the values for the Ki in experiment [1], in experiment [2] and in experiment [3] were 5.25 nM, 390 nM and 242 nM, respectively.

As for `COC(=O)C1C2CCC(CC1c1ccc(C=C(Br)Br)cc1)N2` (centres undefined), the values for the Ki in experiment [4], in experiment [5] and in experiment [2] were 5.6 nM, 5.6 nM and 0.08 nM, respectively.

As to `COC(=O)C1C(c2ccc(/C=C\Br)cc2)CC2CCC1N2C` (centres undefined), the figures for the Ki in experiment [4], in experiment [5] and in experiment [2] were 111 nM, 3.1 nM and 0.08 nM, respectively.

For the molecule `COC(=O)C1C2CCC(CC1c1ccc(/C=C\Br)cc1)N2` (centres undefined), the Ki in experiment [4] came to 2.5 nM; in experiment [5], 3.9 nM; in experiment [2], 0.04 nM.

`COC(=O)C1C2CCC(CC1c1ccc(I)cc1)N2` (centres undefined): the Ki in experiment [5] came to 0.69 nM; in experiment [2], 0.36 nM; in experiment [3], 7.5 nM.

As to `COC(=O)C1C(c2ccc(C=C(Br)Br)cc2)CC2CCC1N2C` (centres undefined), the results for the Ki in experiment [4], in experiment [5] and in experiment [2] were 161 nM, 6.73 nM and 1.35 nM, respectively.

With `COC(=O)C1C(c2ccc(/C=C\I)cc2)CC2CCC1N2C` (centres undefined), the results for the Ki in experiment [4], in experiment [5] and in experiment [2] were 450 nM, 22 nM and 0.11 nM, respectively.

Regarding `COC(=O)[C@@H]1C2CC[C@H](C[C@@H]1c1ccc(I)cc1)N2C`, the Ki was determined as 1.3 nM in experiment [5], 4.2 nM in experiment [2] and 36 nM in experiment [3].

For `COC(=O)C1C2CCC(CC1c1ccc(/C=C\I)cc1)N2` (centres undefined), the Ki in experiment [5] was 3.5 nM; in experiment [2] it was 0.05 nM and 0.04 nM (2×); in experiment [6], 15 nM; in experiment [6] (kidney), 15 nM; in experiment [7] it was 24 nM.
